# From PMC7733813 (Proceedings of the National Academy of Sciences of the …, 2020)
# Where a SMILES comes first, the peptide text is derived from it. Bridges are numbered along the chain shown (N, C = ends). Roman numbers before positions name the chains, in order. [ ]: non-standard residue; d: D form. PEG3 = NCCOCCOCCOCCC(=O)O; Dap = NC[C@H](N)C(=O)O
# What was measured:
# ovariectomized mice = format: in vivo, mouse; conditions: OVX mice, 5 µmol/kg i.v. once weekly, 4 wk, vs vehicle
# Method in brief: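 C57BL/6J ovariectomized mice, kept specific-pathogen-free, were given test compound i.v. once weekly for 4 wk. Sham-operated and vehicle groups served as controls. Bones were fixed in 70% ethanol and scanned by µCT, and 3D structural indices were computed. Undecalcified tibiae were embedded in glycol methacrylate and cut into 5 µm sections. Sections were stained with toluidine blue for osteoblast parameters and TRAP for osteoclast parameters. Data are mean ± SEM.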
# [1] = tested on: mouse primary osteoblasts (calvarial cells); test: Bone nodule formation in primary calvarial cells, alizarin red S staining; format: cell-based; conditions: 10 µg/mL mouse Sema4D-Fc; peptide 0.05, 0.5, 5 µM; 21 d
# mouse PlxnB1 = target: T1, mouse PlxnB1 (Mus musculus, UniProt Q8CJH3); test: Surface plasmon resonance; format: binding
# T1 sequence (Q8CJH3 20-479 limits assumed): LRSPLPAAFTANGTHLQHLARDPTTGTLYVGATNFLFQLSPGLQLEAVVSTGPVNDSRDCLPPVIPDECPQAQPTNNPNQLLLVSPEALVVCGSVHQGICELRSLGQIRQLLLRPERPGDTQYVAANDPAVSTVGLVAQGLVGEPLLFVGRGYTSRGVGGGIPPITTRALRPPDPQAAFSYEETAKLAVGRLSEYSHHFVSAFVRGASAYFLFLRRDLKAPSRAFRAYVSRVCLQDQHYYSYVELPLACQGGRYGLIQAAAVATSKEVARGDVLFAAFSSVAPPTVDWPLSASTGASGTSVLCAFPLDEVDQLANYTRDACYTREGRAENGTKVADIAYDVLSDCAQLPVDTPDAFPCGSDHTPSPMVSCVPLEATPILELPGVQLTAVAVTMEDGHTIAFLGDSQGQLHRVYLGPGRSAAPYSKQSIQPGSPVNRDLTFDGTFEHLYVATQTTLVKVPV
# [2] = tested on: Col1a1, Alpl, Bglap expression in mouse primary osteoblasts; test: qPCR of genes implicated in osteoblastic bone formation in primary osteoblasts; format: cell-based; conditions: with or without Sema4D-Fc, vs vehicle control
smiles,measurement,setting,value
"CC[C@H](C)[C@@H]1NC(=O)[C@H](Cc2ccc(O)cc2)NC(=O)[C@@H]2CCCN2C(=O)[C@H](CCCNC(=N)N)NC(=O)[C@@H](Cc2c[nH]c3ccccc23)NC(=O)CSC[C@@H](C(=O)NCC(=O)NCCOCCOCCOCCC(=O)NC[C@H](NC(=O)CCOCCOCCOCCNC(=O)CNC(=O)[C@@H]2CSCC(=O)N[C@H](Cc3c[nH]c4ccccc34)C(=O)N[C@@H](CCCNC(=N)N)C(=O)N3CCC[C@H]3C(=O)N[C@@H](Cc3ccc(O)cc3)C(=O)N[C@@H]([C@@H](C)CC)C(=O)N[C@@H](CCC(=O)O)C(=O)N[C@@H](CCCNC(=N)N)C(=O)N[C@@H](Cc3c[nH]c4ccccc34)C(=O)N[C@@H]([C@@H](C)O)C(=O)NCC(=O)N[C@@H](CCCNC(=N)N)C(=O)N[C@@H](CC(C)C)C(=O)N[C@@H]([C@@H](C)CC)C(=O)N[C@@H](C(C)C)C(=O)N2)C(N)=O)NC(=O)[C@H](C(C)C)NC(=O)[C@H]([C@@H](C)CC)NC(=O)[C@H](CC(C)C)NC(=O)[C@H](CCCNC(=N)N)NC(=O)CNC(=O)[C@H]([C@@H](C)O)NC(=O)[C@H](Cc2c[nH]c3ccccc23)NC(=O)[C@H](CCCNC(=N)N)NC(=O)[C@H](CCC(=O)O)NC1=O [PB1d6A9] (I: {CH2CO}-[dW]RPYIERWTGRLIVCG[PEG3][Dap]-NH2 / II: {CH2CO}-[dW]RPYIERWTGRLIVCG[PEG3]; amide I:18-II:C; thioether I:N-I:15, II:N-II:15)","bone loss, µCT of femurs",ovariectomized mice,clear suppression of bone loss
same,bone nodule formation (alizarin red S),[1],dose-dependent increases in bone formation
same,Kd,mouse PlxnB1,200 pM
same,"decrease in dissociation rate of dimer over monomer, mouse PlxnB1",mouse PlxnB1; PB1d6A9 vs PB1m6A9,10 fold
same,"improvement in KD of dimer over monomer, mouse PlxnB1",mouse PlxnB1; PB1d6A9 vs PB1m6A9,~220 fold
same,"increase in association rate of dimer over monomer, mouse PlxnB1",mouse PlxnB1; PB1d6A9 vs PB1m6A9,22 fold
same,"expression of Col1a1, Alpl and Bglap",[2],enhanced
